# Results from ChEMBL document CHEMBL2040727, “Substituted thiazoles VI. Synthesis and antitumor activity of new 2-acetamido- and 2 or 3-propanamido-thiazole analogs” (2012).
# Columns and labels:
# Format in all cases: functional
# MDA-MB-468 = test: Growth inhibition of human MDA-MB-468 cells at 10 uM after 48 hrs by coulter counter analysis; settings: MDA-MB-468, 48 h, read-out: GI
# Outline: (§1)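 Single-dose NCI 60-line panel screen of test compounds. Cells grown in RPMI 1640 with 10% FBS. Compounds dissolved in DMSO, then diluted in phosphate buffer saline (final DMSO below 1%). Wells run in duplicate at 6 × 10⁴ cells/ml. Controls held PBS and DMSO at matching dilutions. Incubation 48 h at 37 °C under humidified 5% CO2. Cells diluted tenfold in saline and counted by Coulter counter. Percent growth inhibition taken from mean-graph of treated-cell growth.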
# [1] = Growth inhibition of human NCI-ADR-RES cells at 10 uM after 48 hrs by coulter counter analysis; settings: read-out: GI; outline: as §1
# NCI-H460 = test: Growth inhibition of human NCI-H460 cells at 10 uM after 48 hrs by coulter counter analysis; settings: NCI-H460, 48 h, read-out: GI; outline: as §1
# NCI-H226 = test: Growth inhibition of human NCI-H226 cells at 10 uM after 48 hrs by coulter counter analysis; settings: NCI-H226, 48 h, read-out: GI; outline: as §1
# NCI-H23 = test: Growth inhibition of human NCI-H23 cells at 10 uM after 48 hrs by coulter counter analysis; settings: NCI-H23, 48 h, read-out: GI; outline: as §1
# OVCAR-5 = test: Growth inhibition of human OVCAR5 cells at 10 uM after 48 hrs by coulter counter analysis; settings: OVCAR-5, 48 h, read-out: GI; outline: as §1
# RPMI-8226 = test: Growth inhibition of human RPMI8226 cells at 10 uM after 48 hrs by coulter counter analysis; settings: RPMI-8226, 48 h, read-out: GI; outline: as §1
# HT-29 = test: Growth inhibition of human HT-29 cells at 10 uM after 48 hrs by coulter counter analysis; settings: HT-29, 48 h, read-out: GI; outline: as §1
# SNB-75 = test: Growth inhibition of human SNB75 cells at 10 uM after 48 hrs by coulter counter analysis; settings: SNB-75, 48 h, read-out: GI
# Outline: (§2)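 Single-dose screen in the NCI 60 cell line panel. Cells grown in RPMI 1640 with 10% FBS. Compounds dissolved in DMSO and diluted in phosphate buffered saline, final DMSO under 1%. Duplicate wells seeded from culture at 6 × 10⁴ cells/ml. Incubated 48 h at 37 °C, humidified, 5% CO2. Cells diluted tenfold in saline and Coulter-counted. Percent growth inhibition computed against PBS/DMSO controls.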
# NCI-H322M = test: Growth inhibition of human NCI-H322M cells at 10 uM after 48 hrs by coulter counter analysis; settings: read-out: GI; outline: as §1
# SK-MEL-5 = test: Growth inhibition of human SK-MEL-5 cells at 10 uM after 48 hrs by coulter counter analysis; settings: SK-MEL-5, 48 h, read-out: GI; outline: as §1
# SR = test: Growth inhibition of human SR cells at 10 uM after 48 hrs by coulter counter analysis; settings: read-out: GI; outline: as §2
# BT-549 = test: Growth inhibition of human BT549 cells at 10 uM after 48 hrs by coulter counter analysis; settings: BT-549, 48 h, read-out: GI; outline: as §1
# SK-MEL-28 = test: Growth inhibition of human SK-MEL-28 cells at 10 uM after 48 hrs by coulter counter analysis; settings: SK-MEL-28, 48 h, read-out: GI; outline: as §1
# HCT-116 = test: Growth inhibition of human HCT116 cells at 10 uM after 48 hrs by coulter counter analysis; settings: HCT-116, 48 h, read-out: GI; outline: as §1
# K562 = test: Growth inhibition of human K562 cells at 10 uM after 48 hrs by coulter counter analysis; settings: K562, 48 h, read-out: GI; outline: as §1
# HOP-92 = test: Growth inhibition of human HOP92 cells at 10 uM after 48 hrs by coulter counter analysis; settings: HOP-92, 48 h, read-out: GI; outline: as §1
# ACHN = test: Growth inhibition of human ACHN cells at 10 uM after 48 hrs by coulter counter analysis; settings: read-out: GI; outline: as §1
# PC-3 = test: Growth inhibition of human PC3 cells at 10 uM after 48 hrs by coulter counter analysis; settings: PC-3, 48 h, read-out: GI; outline: as §1
# T47D = test: Growth inhibition of human T47D cells at 10 uM after 48 hrs by coulter counter analysis; settings: read-out: GI; outline: as §2
# EKVX = test: Growth inhibition of human EKVX cells at 10 uM after 48 hrs by coulter counter analysis; settings: read-out: GI; outline: as §1
# MDA-MB-231 = test: Growth inhibition of human MDA-MB-231 cells at 10 uM after 48 hrs by coulter counter analysis; settings: MDA-MB-231, 48 h, read-out: GI; outline: as §1
# HOP-62 = test: Growth inhibition of human HOP62 cells at 10 uM after 48 hrs by coulter counter analysis; settings: HOP-62, 48 h, read-out: GI; outline: as §1
# CAKI-1 = test: Growth inhibition of human Caki1 cells at 10 uM after 48 hrs by coulter counter analysis; settings: CAKI-1, 48 h, read-out: GI; outline: as §1
# SW-620 = test: Growth inhibition of human SW620 cells at 10 uM after 48 hrs by coulter counter analysis; settings: SW-620, 48 h, read-out: GI; outline: as §2
# OVCAR-8 = test: Growth inhibition of human OVCAR8 cells at 10 uM after 48 hrs by coulter counter analysis; settings: OVCAR-8, 48 h, read-out: GI; outline: as §1
# A549 = test: Growth inhibition of human A549/ATCC cells at 10 uM after 48 hrs by coulter counter analysis; settings: A549, 48 h, read-out: GI; outline: as §1
# 786-0 = test: Growth inhibition of human 786-0 cells at 10 uM after 48 hrs by coulter counter analysis; settings: 786-0, 48 h, read-out: GI; outline: as §1
# DU-145 = test: Growth inhibition of human DU145 cells at 10 uM after 48 hrs by coulter counter analysis; settings: DU-145, 48 h, read-out: GI; outline: as §1
# OVCAR-3 = test: Growth inhibition of human OVCAR3 cells at 10 uM after 48 hrs by coulter counter analysis; settings: OVCAR-3, 48 h, read-out: GI; outline: as §1
# SF-295 = test: Growth inhibition of human SF295 cells at 10 uM after 48 hrs by coulter counter analysis; settings: SF-295, 48 h, read-out: GI; outline: as §1
# UO-31 = test: Growth inhibition of human UO31 cells at 10 uM after 48 hrs by coulter counter analysis; settings: UO-31, 48 h, read-out: GI; outline: as §2
# U-251 = test: Growth inhibition of human U251 cells at 10 uM after 48 hrs by coulter counter analysis; settings: U-251, 48 h, read-out: GI; outline: as §2
# KM12 = test: Growth inhibition of human KM12 cells at 10 uM after 48 hrs by coulter counter analysis; settings: KM12, 48 h, read-out: GI; outline: as §1
# SN12C = test: Growth inhibition of human SN12C cells at 10 uM after 48 hrs by coulter counter analysis; settings: read-out: GI; outline: as §1
# CCRF-CEM = test: Growth inhibition of human CCRF-CEM cells at 10 uM after 48 hrs by coulter counter analysis; settings: read-out: GI; outline: as §1
SMILES,inhibition of growth at 10 µM [1] [%],inhibition of growth at 10 µM (NCI-H460) [%],inhibition of growth at 10 µM (NCI-H226) [%],inhibition of growth at 10 µM (NCI-H23) [%],inhibition of growth at 10 µM (OVCAR-5) [%],inhibition of growth at 10 µM (RPMI-8226) [%],inhibition of growth at 10 µM (HT-29) [%],inhibition of growth at 10 µM (SNB-75) [%],inhibition of growth at 10 µM (NCI-H322M) [%],inhibition of growth at 10 µM (SK-MEL-5) [%],inhibition of growth at 10 µM (SR) [%],inhibition of growth at 10 µM (BT-549) [%],inhibition of growth at 10 µM (SK-MEL-28) [%],inhibition of growth at 10 µM (HCT-116) [%],inhibition of growth at 10 µM (K562) [%],inhibition of growth at 10 µM (ACHN) [%],inhibition of growth at 10 µM (PC-3) [%],inhibition of growth at 10 µM (T47D) [%],inhibition of growth at 10 µM (EKVX) [%],inhibition of growth at 10 µM (MDA-MB-231) [%],other results
Cc1cnc(NC(=O)CCN2CCN(c3ccccc3)CC2)s1,< 10,< 10,< 10,< 10,< 10,< 10,< 10,< 10,< 10,< 10,14.3,< 10,< 10,< 10,< 10,< 10,< 10,< 10,11.4,< 10,inhibition of growth at 10 µM (MDA-MB-468): < 10%; inhibition of growth at 10 µM (HOP-92): < 10%; inhibition of growth at 10 µM (HOP-62): < 10%; inhibition of growth at 10 µM (CAKI-1): < 10%; inhibition of growth at 10 µM (SW-620): < 10%; inhibition of growth at 10 µM (OVCAR-8): < 10%; inhibition of growth at 10 µM (A549): < 10%; inhibition of growth at 10 µM (786-0): < 10%; inhibition of growth at 10 µM (DU-145): < 10%; inhibition of growth at 10 µM (OVCAR-3): < 10%; inhibition of growth at 10 µM (SF-295): < 10%; inhibition of growth at 10 µM (UO-31): 12.8%; inhibition of growth at 10 µM (U-251): < 10%; inhibition of growth at 10 µM (KM12): < 10%; inhibition of growth at 10 µM (SN12C): < 10%
CCOC(=O)c1sc(NC(=O)CN(C)C)nc1C,< 10,< 10,< 10,< 10,< 10,< 10,< 10,< 10,< 10,< 10,< 10,< 10,< 10,< 10,< 10,< 10,< 10,< 10,< 10,< 10,inhibition of growth at 10 µM (MDA-MB-468): < 10%; inhibition of growth at 10 µM (HOP-92): < 10%; inhibition of growth at 10 µM (HOP-62): < 10%; inhibition of growth at 10 µM (CAKI-1): < 10%; inhibition of growth at 10 µM (SW-620): < 10%; inhibition of growth at 10 µM (OVCAR-8): < 10%; inhibition of growth at 10 µM (A549): < 10%; inhibition of growth at 10 µM (786-0): < 10%; inhibition of growth at 10 µM (DU-145): < 10%; inhibition of growth at 10 µM (OVCAR-3): < 10%; inhibition of growth at 10 µM (SF-295): < 10%; inhibition of growth at 10 µM (UO-31): 14.8%; inhibition of growth at 10 µM (U-251): < 10%; inhibition of growth at 10 µM (KM12): < 10%; inhibition of growth at 10 µM (SN12C): < 10%
O=C(CCCl)Nc1nc(-c2ccccc2)cs1,59.6,63.6,29.3,34.7,35.7,93.1,76.1,60.6,29.2,48.9,65.4,74.5,19.4,78.3,69.3,50.7,57.9,55.2,24.1,53.5,inhibition of growth at 10 µM (CCRF-CEM): 92.7%; inhibition of growth at 10 µM (HOP-62): 51.4%; inhibition of growth at 10 µM (CAKI-1): 69.3%; inhibition of growth at 10 µM (SW-620): 70.7%; inhibition of growth at 10 µM (OVCAR-8): 56.1%; inhibition of growth at 10 µM (A549): 53.1%; inhibition of growth at 10 µM (786-0): 36.7%; inhibition of growth at 10 µM (DU-145): 89.8%; inhibition of growth at 10 µM (OVCAR-3): 98%; inhibition of growth at 10 µM (SF-295): 46.3%; inhibition of growth at 10 µM (UO-31): 83.2%; inhibition of growth at 10 µM (U-251): 55.8%; inhibition of growth at 10 µM (KM12): 52.6%; inhibition of growth at 10 µM (SN12C): 57.2%
O=C(CCN1CCN(c2ccccc2)CC1)Nc1nc(-c2ccccc2)cs1,34.6,11.3,26.6,31.4,18.8,16.8,< 10,28.6,13,52.5,19.9,26.1,< 10,41.7,32.6,16.4,28.3,20.4,24.8,< 10,inhibition of growth at 10 µM (MDA-MB-468): 33.4%; inhibition of growth at 10 µM (CCRF-CEM): 31.4%; inhibition of growth at 10 µM (HOP-92): 59.6%; inhibition of growth at 10 µM (HOP-62): 24.8%; inhibition of growth at 10 µM (CAKI-1): 37.7%; inhibition of growth at 10 µM (SW-620): 10.9%; inhibition of growth at 10 µM (OVCAR-8): 23.6%; inhibition of growth at 10 µM (A549): 17.9%; inhibition of growth at 10 µM (786-0): 18.1%; inhibition of growth at 10 µM (DU-145): 18.2%; inhibition of growth at 10 µM (OVCAR-3): 26.1%; inhibition of growth at 10 µM (SF-295): 13.6%; inhibition of growth at 10 µM (UO-31): 68.9%; inhibition of growth at 10 µM (U-251): 15.6%; inhibition of growth at 10 µM (KM12): 10.7%; inhibition of growth at 10 µM (SN12C): 33.5%
